Assay [1] is described as follows: Inhibition of CK1g1/g2/g3 in human HeLa cells lysate at 10 uM pre incubated for 15 mins followed by ADP acyl phosphate probe addition and measured after 10 mins by LC-MS/MS analysis relative to control. The note with it: 25 min, condition cancer.
Assay [2] has as its target Mitogen-activated protein kinase 3 (Homo sapiens, UniProt P27361). Briefly: Inhibition of ERK1 in human HeLa cells lysate at 10 uM pre incubated for 15 mins followed by ADP acyl phosphate probe addition and measured after 10 mins by LC-MS/MS analysis relative to control. The class given is subcellular. The note with it: time 25.0 min.
The target in assay [3] is T1, Serine/threonine-protein kinase Chk1 (Homo sapiens) (UniProt O14757).
T1 sequence (whole entry): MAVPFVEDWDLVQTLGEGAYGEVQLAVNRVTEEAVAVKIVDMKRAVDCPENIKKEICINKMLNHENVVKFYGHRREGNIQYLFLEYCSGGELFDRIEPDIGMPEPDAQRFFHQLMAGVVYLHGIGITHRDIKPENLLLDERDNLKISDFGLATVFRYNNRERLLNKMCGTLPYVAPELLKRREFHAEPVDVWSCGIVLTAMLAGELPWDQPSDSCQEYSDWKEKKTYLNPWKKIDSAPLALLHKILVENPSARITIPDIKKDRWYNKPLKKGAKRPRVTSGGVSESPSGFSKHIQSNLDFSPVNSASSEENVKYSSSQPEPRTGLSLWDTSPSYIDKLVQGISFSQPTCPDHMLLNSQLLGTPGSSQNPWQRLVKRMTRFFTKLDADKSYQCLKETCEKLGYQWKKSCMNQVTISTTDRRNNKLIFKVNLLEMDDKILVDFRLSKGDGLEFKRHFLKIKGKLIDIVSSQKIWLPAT
Briefly: Inhibition of CHK1 in human HeLa cells lysate at 2 uM pre incubated for 15 mins followed by ATP acyl phosphate probe addition and measured after 10 mins by LC-MS/MS analysis relative to control. The class given is subcellular. To be noted: time 25.0 min.

For assay [4], the target named is T2, Serine/threonine-protein kinase D3 (Homo sapiens) (UniProt O94806).
T2 sequence (whole entry): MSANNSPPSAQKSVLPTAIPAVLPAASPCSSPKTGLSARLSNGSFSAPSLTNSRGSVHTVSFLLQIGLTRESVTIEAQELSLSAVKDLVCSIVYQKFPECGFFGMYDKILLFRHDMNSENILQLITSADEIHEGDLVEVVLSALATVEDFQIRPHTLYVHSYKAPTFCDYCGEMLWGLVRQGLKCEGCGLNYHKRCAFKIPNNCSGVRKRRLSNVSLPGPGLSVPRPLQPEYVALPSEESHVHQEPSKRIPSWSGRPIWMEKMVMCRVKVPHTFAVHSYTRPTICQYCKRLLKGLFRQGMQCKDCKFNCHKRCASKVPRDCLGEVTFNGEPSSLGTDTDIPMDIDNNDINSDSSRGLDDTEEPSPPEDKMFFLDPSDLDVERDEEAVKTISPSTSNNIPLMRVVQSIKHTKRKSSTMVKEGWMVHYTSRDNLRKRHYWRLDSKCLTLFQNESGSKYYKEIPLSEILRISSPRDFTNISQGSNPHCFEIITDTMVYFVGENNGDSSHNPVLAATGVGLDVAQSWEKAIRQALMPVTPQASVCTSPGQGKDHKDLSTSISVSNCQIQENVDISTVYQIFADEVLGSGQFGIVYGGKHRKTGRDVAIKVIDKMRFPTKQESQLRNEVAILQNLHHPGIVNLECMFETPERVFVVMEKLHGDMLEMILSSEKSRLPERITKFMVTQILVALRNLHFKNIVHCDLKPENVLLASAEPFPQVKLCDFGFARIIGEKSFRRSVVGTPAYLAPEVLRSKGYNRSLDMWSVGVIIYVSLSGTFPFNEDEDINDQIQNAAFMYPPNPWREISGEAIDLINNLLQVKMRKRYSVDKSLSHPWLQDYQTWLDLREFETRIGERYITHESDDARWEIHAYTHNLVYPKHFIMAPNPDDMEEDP
Nature of the assay: Inhibition of PKD3 in human HeLa cells lysate at 2 uM pre incubated for 15 mins followed by ADP acyl phosphate probe addition and measured after 10 mins by LC-MS/MS analysis relative to control. It counts as subcellular. The note with it: time 25.0 min.

The target in assay [5] is T3, Phosphatidylinositol 5-phosphate 4-kinase type-2 alpha (Homo sapiens) (UniProt P48426).
T3 sequence (whole entry): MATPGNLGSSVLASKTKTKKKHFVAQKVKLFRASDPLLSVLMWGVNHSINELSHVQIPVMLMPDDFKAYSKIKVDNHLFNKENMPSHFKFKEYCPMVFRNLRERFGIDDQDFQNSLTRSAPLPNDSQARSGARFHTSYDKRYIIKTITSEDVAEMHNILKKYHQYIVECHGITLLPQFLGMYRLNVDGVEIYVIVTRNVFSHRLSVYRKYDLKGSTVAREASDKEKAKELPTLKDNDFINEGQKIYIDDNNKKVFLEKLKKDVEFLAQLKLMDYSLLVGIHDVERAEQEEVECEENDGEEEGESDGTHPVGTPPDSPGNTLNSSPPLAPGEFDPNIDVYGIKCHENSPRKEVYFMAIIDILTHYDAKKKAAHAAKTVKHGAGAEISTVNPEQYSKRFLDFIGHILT
Nature of the assay: Inhibition of PIP5K2A LIP site in human HeLa cells lysate at 10 uM pre incubated for 15 mins followed by ADP acyl phosphate probe addition and measured after 10 mins by LC-MS/MS analysis relative to control. It counts as subcellular. The note with it: time 25.0 min.

The test system of assay [6] is Lewis lung carcinoma. Nature of the assay: In vivo inhibition of […] in mouse LL2 cells allografted in C57Bl/6 mouse assessed as decrease in Grb2 phosphorylation level for 2 weeks by Western blot analysis. The class given is functional, organism-based. Background: In western blotting, separated proteins are transferred to a membrane and probed.
A short description of assay [7]: Inhibition of MAP3K2/MAP3K3 in human HeLa cells lysate at 50 uM pre incubated for 15 mins followed by ADP acyl phosphate probe addition and measured after 10 mins by LC-MS/MS analysis relative to control. The note with it: 25 min, condition cancer.
Assay [8] has as its target Phosphatidylinositol 4-kinase alpha (Homo sapiens, UniProt P42356). Nature of the assay: Inhibition of PIK4CA in human HeLa cells lysate at 50 uM pre incubated for 15 mins followed by ATP acyl phosphate probe addition and measured after 10 mins by LC-MS/MS analysis relative to control. To be noted: time 25.0 min. It counts as subcellular.
The target of assay [9] is Calcium/calmodulin-dependent protein kinase type II subunit gamma (Homo sapiens, UniProt Q13555). Briefly: Inhibition of CAMK2g in human HeLa cells lysate at 10 uM pre incubated for 15 mins followed by ATP acyl phosphate probe addition and measured after 10 mins by LC-MS/MS analysis relative to control. The class given is subcellular. The note with it: time 25.0 min. Put shortly:
(§1)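 KiNativ-type profiling in HeLa lysate (5 mg/mL total protein). Lysate preincubated 15 min with inhibitor at 50, 10, 2, 0.8 or 0 μM, then ATP or ADP acylphosphate probe added (5 μM final) for 10 min. Reaction stopped with urea and analysed by targeted MS, using up to four fragment ions per kinase peptide-probe conjugate. % inhibition calculated against untreated lysate. Duplicate reactions.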

The subject of assay [10] is Tyrosine-protein kinase ABL1 (Homo sapiens), P00519 [F317I]. Briefly: Inhibition of ABL1 F317I mutant (unknown origin) assessed as remaining activity at 10 uM by ATP-competition binding assay relative to control.
Assay [11] addresses Calcium/calmodulin-dependent protein kinase type II subunit delta (Homo sapiens, UniProt Q13557). Nature of the assay: Inhibition of CAMK2d in human HeLa cells lysate pre incubated for 15 mins followed by ATP acyl phosphate probe addition and measured after 10 mins by LC-MS/MS analysis. The class given is subcellular. Put shortly:
as §1

Calls of active or inactive are those of the source. No cut-off for these calls is given here. Some results are limits rather than exact numbers.

Mitogen-activated protein kinase 3, sequence (P27361 whole entry): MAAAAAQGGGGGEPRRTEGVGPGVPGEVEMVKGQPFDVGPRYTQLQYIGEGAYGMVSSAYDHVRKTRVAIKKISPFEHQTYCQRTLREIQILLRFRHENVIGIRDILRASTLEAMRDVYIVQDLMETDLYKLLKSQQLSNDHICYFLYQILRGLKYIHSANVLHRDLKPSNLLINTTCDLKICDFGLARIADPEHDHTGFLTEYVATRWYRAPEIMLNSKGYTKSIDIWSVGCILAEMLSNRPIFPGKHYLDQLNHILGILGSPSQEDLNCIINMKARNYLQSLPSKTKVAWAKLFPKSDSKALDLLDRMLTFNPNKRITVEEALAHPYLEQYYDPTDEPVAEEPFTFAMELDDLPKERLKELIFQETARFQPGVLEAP
Phosphatidylinositol 4-kinase alpha, sequence (P42356 whole entry, looked up): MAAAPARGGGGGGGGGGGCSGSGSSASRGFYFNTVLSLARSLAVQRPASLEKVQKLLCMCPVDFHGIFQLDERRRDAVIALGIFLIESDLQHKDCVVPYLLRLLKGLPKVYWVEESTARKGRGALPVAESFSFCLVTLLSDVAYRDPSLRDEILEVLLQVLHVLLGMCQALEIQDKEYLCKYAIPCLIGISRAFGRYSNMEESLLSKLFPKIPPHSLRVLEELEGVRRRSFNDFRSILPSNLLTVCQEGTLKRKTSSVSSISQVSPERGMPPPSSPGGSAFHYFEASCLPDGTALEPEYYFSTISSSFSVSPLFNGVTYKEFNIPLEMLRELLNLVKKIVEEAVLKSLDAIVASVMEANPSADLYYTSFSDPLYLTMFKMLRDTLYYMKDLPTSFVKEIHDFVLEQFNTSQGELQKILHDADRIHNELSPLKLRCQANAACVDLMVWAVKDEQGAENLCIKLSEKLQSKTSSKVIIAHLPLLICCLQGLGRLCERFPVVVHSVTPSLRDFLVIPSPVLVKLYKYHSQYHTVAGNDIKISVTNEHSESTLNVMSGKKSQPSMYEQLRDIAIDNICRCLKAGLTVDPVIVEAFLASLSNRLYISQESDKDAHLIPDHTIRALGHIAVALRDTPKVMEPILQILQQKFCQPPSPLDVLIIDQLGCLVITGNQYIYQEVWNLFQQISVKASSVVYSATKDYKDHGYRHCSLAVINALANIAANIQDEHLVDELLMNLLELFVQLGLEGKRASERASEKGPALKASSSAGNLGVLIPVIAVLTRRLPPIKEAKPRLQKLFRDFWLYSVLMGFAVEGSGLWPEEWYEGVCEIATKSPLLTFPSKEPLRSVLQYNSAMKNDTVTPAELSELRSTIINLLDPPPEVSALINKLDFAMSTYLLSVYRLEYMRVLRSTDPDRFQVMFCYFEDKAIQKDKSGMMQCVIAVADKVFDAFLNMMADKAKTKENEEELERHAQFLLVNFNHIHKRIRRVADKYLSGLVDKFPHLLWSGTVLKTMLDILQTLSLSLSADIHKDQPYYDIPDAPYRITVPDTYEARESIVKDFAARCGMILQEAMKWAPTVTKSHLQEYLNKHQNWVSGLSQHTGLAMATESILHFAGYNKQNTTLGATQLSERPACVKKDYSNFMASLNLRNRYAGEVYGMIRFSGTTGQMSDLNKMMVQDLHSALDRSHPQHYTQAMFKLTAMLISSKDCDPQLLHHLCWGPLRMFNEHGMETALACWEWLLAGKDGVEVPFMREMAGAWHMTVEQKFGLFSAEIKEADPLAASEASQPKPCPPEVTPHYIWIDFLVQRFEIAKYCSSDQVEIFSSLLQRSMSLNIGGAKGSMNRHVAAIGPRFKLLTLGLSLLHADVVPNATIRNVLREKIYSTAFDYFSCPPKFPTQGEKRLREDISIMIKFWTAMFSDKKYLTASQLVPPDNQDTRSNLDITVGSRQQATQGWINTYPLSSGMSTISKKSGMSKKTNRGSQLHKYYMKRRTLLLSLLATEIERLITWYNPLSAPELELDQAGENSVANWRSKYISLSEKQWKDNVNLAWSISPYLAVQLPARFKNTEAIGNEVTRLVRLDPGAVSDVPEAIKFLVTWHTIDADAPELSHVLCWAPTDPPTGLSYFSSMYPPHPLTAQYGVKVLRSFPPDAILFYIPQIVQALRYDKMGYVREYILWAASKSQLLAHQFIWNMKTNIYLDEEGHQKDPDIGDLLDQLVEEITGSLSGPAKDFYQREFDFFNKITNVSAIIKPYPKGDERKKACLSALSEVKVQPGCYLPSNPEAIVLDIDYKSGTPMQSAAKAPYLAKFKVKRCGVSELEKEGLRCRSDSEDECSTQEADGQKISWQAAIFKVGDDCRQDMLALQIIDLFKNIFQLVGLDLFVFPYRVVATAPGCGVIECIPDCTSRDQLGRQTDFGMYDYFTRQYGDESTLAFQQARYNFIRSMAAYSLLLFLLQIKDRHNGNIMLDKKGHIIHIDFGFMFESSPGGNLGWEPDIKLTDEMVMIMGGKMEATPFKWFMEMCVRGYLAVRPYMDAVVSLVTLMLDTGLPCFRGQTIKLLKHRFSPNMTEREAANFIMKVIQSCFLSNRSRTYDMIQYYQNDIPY
Calcium/calmodulin-dependent protein kinase type II subunit gamma, sequence (Q13555 whole entry, the tested form may be a part): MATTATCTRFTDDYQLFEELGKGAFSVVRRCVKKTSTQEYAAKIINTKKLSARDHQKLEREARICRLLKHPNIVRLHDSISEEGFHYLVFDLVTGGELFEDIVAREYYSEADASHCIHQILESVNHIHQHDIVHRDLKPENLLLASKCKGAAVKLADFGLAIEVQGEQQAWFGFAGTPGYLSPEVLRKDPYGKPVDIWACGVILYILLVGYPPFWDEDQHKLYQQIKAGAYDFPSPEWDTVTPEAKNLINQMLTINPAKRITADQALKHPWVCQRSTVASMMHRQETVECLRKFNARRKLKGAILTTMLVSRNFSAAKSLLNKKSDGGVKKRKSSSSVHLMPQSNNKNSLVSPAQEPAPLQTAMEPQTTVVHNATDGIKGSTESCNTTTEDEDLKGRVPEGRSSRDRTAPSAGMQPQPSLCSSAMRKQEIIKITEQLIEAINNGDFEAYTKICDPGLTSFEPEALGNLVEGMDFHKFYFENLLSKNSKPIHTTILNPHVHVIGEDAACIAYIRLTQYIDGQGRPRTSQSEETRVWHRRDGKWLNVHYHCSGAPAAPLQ
Calcium/calmodulin-dependent protein kinase type II subunit delta, sequence (Q13557 whole entry): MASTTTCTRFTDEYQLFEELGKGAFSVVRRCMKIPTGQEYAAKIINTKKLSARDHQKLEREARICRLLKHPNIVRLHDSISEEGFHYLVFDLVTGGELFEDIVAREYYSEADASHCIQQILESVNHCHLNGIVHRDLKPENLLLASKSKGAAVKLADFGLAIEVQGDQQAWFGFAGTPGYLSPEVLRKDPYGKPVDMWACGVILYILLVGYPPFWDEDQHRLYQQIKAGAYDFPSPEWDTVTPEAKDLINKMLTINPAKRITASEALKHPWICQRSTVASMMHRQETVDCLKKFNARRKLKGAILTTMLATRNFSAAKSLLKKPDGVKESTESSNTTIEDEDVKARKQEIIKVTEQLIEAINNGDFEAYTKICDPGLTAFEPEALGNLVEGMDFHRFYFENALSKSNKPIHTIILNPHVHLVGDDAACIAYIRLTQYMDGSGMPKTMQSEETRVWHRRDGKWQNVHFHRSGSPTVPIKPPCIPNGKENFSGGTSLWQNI
Tyrosine-protein kinase ABL1 (Homo sapiens), P00519 [F317I], sequence (P00519 whole entry F317I): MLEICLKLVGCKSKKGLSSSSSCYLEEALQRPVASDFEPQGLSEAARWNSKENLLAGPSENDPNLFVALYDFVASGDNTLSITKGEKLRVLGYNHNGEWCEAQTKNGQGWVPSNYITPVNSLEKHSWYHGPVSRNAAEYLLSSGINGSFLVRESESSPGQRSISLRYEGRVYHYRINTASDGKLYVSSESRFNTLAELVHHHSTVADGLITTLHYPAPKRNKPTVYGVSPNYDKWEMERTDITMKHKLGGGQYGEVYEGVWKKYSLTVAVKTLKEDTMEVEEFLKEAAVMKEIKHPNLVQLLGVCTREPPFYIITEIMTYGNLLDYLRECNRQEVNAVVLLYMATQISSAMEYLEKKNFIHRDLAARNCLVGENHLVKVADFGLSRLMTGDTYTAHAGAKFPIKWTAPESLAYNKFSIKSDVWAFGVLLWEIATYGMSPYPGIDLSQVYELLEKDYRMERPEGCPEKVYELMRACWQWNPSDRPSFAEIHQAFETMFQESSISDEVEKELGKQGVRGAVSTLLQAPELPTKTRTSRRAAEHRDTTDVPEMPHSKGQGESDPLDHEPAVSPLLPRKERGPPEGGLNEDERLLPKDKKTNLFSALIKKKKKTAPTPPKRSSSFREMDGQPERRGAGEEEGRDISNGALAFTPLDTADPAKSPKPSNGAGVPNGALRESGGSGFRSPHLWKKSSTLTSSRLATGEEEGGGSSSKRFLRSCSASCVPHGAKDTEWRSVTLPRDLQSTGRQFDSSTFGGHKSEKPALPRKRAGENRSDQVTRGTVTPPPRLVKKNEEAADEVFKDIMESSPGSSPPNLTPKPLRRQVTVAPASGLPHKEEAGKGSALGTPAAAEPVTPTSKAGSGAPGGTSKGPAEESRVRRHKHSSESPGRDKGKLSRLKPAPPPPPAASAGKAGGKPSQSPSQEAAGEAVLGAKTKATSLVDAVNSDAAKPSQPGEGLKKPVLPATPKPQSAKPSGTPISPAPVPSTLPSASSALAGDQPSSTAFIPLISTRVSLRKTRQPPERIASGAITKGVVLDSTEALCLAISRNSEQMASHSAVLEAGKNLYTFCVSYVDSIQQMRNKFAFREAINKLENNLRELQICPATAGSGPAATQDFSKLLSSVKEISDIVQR

The inhibition is the relative decrease from the control value, in per cent. The IC50 is the concentration at which inhibition is half-maximal. Turning to `CCOc1cc(N2CCC(O)CC2)ccc1Nc1ncc2c(n1)N(C)c1ccccc1C(=O)N2C`, the inhibition at 10 µM in assay [1] is 18.1%. Moreover, the inhibition in [2] is -3.9%; in assay [3], 5.4%; in [4], 5.5%; in assay [5] it was -2.5%; in assay [8], 58%; in assay [9], -8.6%. Besides, the inhibition result in assay [6] was “Active”. Further, in assay [7], the inhibition at 50 µM was -14.5%. Besides, in [10], the Activity was 30%. Moreover, the IC50 in [11] was greater than 50 µM.

(Values after ChEMBL document CHEMBL5661979, “Pharmacological inhibition of BMK1 suppresses tumor growth through promyelocytic leukemia protein” (Cancer Cell, 2010).)
